{"source": "ChEMBL document CHEMBL5252608", "about": "“Eremoxylarins D-J, Antibacterial Eremophilane Sesquiterpenes Discovered from an Endolichenic Strain of Xylaria hypoxylon” (J Nat Prod, 2023)", "key": {"[1]": {"tested_on": "Human coronavirus 229E", "experiment": "Antiviral activity against HCoV-229E harboring luciferase reporter gene infected in human Huh-7 cells assessed as reduction in viral replication upto 50 uM pre-incubated for 1 hrs followed by replacement with fresh media for 6 hrs by renilla luciferase based luminometer analysis", "type": "functional, organism-based", "conditions": "time 7.0 hrs", "procedure,_shortened": "(§1)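 Huh-7 or Huh-7/TMPRSS2 cells in DMEM GlutaMAX-I with 10% FBS. Inoculated with luciferase-reporter HCoV-229E at MOI 0.5 for 1 h at 37 °C with compound at increasing concentrations (highest 50 μM). Virus then replaced by compound-containing medium for 6 h. Lysed for Renilla luciferase luminescence, normalised to DMSO control. Triplicate measures, 3 independent experiments, mean ± SEM.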"}, "[2]": {"tested_on": "Human coronavirus 229E", "experiment": "Antiviral activity against HCoV-229E harboring luciferase reporter gene infected in human Huh-7 cells expressing TMPRSS2 assessed as reduction in viral replication upto 50 uM pre-incubated for 1 hrs followed by replacement with fresh media for 6 hrs by renilla luciferase based luminometer analysis", "type": "functional, organism-based", "conditions": "time 7.0 hrs", "procedure,_shortened": "as §1"}, "[3]": {"tested_on": "Human coronavirus 229E", "experiment": "Antiviral activity against HCoV-229E harboring luciferase reporter gene infected in human Huh-7 cells assessed as reduction in viral replication pre-incubated for 1 hrs followed by replacement with fresh media for 6 hrs by renilla luciferase based luminometer analysis", "type": "functional, organism-based", "procedure,_shortened": "as §1"}, "[4]": {"tested_on": "Human coronavirus 229E", "experiment": "Antiviral activity against HCoV-229E harboring luciferase reporter gene infected in human Huh-7 cells expressing TMPRSS2 assessed as reduction in viral replication pre-incubated for 1 hrs followed by replacement with fresh media for 6 hrs by renilla luciferase based luminometer analysis", "type": "functional, organism-based", "conditions": "time 7.0 hrs", "procedure,_shortened": "as §1"}, "[5]": {"experiment": "Selectivity index, ratio of CC50 for human Huh-7 cells to IC50 for antiviral activity against HCoV-229E harboring luciferase reporter gene infected in human Huh-7 cells", "type": "toxicity, cell-based", "conditions": "read-out: Ratio CC50/IC50", "procedure,_shortened": "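Huh-7 cells (6×10^4/well) seeded and held 16 h at 37 °C, 5% CO₂, then treated 24 h with increasing compound concentrations. MTS viability read as formazan absorbance at 490 nm; CC50 derived, 3 experiments. Ratio taken against IC50 from the luciferase-reporter HCoV-229E infection assay in Huh-7 cells (MOI 0.5, 1 h plus 6 h).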"}}, "note": "The source made the active and inactive calls. The calls are words filed in the database; no cut-off is given here.", "data": [{"smiles": "C=C(C=O)[C@H]1CC=C2[C@H](OC(=O)/C(C)=C/C=C/CCCCC)CC[C@H](C(=O)O)[C@@]2(C)C1", "values": [{"measurement": "Activity", "setting": "[1]", "result": "inactive"}, {"measurement": "Activity", "setting": "[2]", "result": "inactive"}]}, {"smiles": "C=C(C=O)[C@H]1CC=C2[C@H](OC(=O)/C(C)=C/CCCCCCC)CC[C@H](C(=O)O)[C@@]2(C)C1", "values": [{"measurement": "IC50", "setting": "[3]", "result": 18.1, "unit": "µM"}, {"measurement": "Activity", "setting": "[3]; time 7.0 hrs", "result": "Active"}, {"measurement": "Activity", "setting": "[4]", "result": "Active"}, {"measurement": "selectivity ratio", "setting": "[5]", "result": 2.57}]}]}
